The source of these data is ChEMBL document CHEMBL4346654 (Eur J Med Chem, 2019).

Values after ≈ are worked out from the molar mass of the structure shown.

Type in all cases: functional
Test [1] relates to Staphylococcus aureus. As to the kind of experiment: Antibacterial activity against MLS-resistant Staphylococcus aureus PU 32 expressing inducible ermA gene assessed as reduction in microbial growth by CLSI based two-fold broth dilution method. On the technique in general: In broth dilution the organism is exposed to a series of concentrations in liquid medium.
Test [2] concerns Streptococcus pneumoniae. As to the kind of experiment: Antibacterial activity against erythromycin-susceptible Streptococcus pneumoniae ATCC49619 assessed as reduction in microbial growth by CLSI based two-fold broth dilution method.
In test [3] the test system is Streptococcus pneumoniae. Kind of test: Bactericidal activity against erythromycin-susceptible Streptococcus pneumoniae ATCC49619 pretreated followed by subculture in absence of compound measured after 24 hrs. In a few lines:
(§1)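 Isolates were identified by 16S rDNA sequencing. MIC was determined by CLSI-recommended two-fold broth dilution. For MBC, samples from 1–8 fold MIC were transferred to culture medium and subcultured for 24 h without antibiotic.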

Test [4] has as its system Haemophilus influenzae. As to the kind of experiment: Antibacterial activity against azithromycin-susceptible Haemophilus influenzae ATCC 49247 assessed as reduction in microbial growth by CLSI based two-fold broth dilution method.
For test [5], the system named is Streptococcus pneumoniae. Kind of test: Selectivity ratio of MBC to MIC for erythromycin-susceptible Streptococcus pneumoniae ATCC49619. Put shortly:
as §1

Test [6] concerns Streptococcus pneumoniae. Kind of test: Antibacterial activity against Streptococcus pneumoniae 07P390 expressing constitutive ermB gene assessed as reduction in microbial growth by CLSI based two-fold broth dilution method.
In test [7] the test system is Streptococcus pneumoniae. Kind of test: Antibacterial activity against penicillin-susceptible Streptococcus pneumoniae PU 09 expressing mef gene assessed as reduction in microbial growth by CLSI based two-fold broth dilution method.
For test [8], the system named is Streptococcus pneumoniae. As to the kind of experiment: Bactericidal activity against penicillin-susceptible Streptococcus pneumoniae PU 09 expressing mef gene pretreated followed by subculture in absence of compound measured after 24 hrs. Put shortly:
as §1

Test [9] concerns Streptococcus pneumoniae. Kind of test: Selectivity ratio of MBC to MIC for penicillin-susceptible Streptococcus pneumoniae PU 09 expressing mef gene. In a few lines:
as §1

Test [10] deals with Haemophilus influenzae. Kind of test: Bactericidal activity against azithromycin-susceptible Haemophilus influenzae ATCC 49247 pretreated followed by subculture in absence of compound measured after 24 hrs. Put shortly:
as §1

For test [11], the system named is Haemophilus influenzae. As to the kind of experiment: Selectivity ratio of MBC to MIC for azithromycin-susceptible Haemophilus influenzae ATCC 49247. Put shortly: as §1
The subject of test [12] is Streptococcus pyogenes. As to the kind of experiment: Antibacterial activity against MLS-resistant Streptococcus pyogenes 01-968 expressing inducible ermB gene assessed as reduction in microbial growth by CLSI based two-fold broth dilution method.
In test [13] the test system is Streptococcus pyogenes. As to the kind of experiment: Bactericidal activity against MLS-resistant Streptococcus pyogenes 01-968 expressing inducible ermB gene pretreated followed by subculture in absence of compound measured after 24 hrs. In a few lines:
(§2)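 MBC assay. Following MIC determination by CLSI standard two-fold broth dilution, samples at 1–8 fold MIC were transferred to fresh culture medium. They were subcultured for 24 h without antibiotic. Isolates were identified by 16S rDNA sequencing. S. aureus ATCC 29213 was used as a control strain.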

Test [14] relates to Streptococcus pyogenes. As to the kind of experiment: Selectivity ratio of MBC to MIC for MLS-resistant Streptococcus pyogenes 01-968 expressing inducible ermB gene. In a few lines: (§3)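 MBC/MIC ratio. MIC was measured by CLSI standard two-fold broth dilution. MBC was measured by transferring samples at 1–8 fold MIC to culture medium and subculturing for 24 h without antibiotic. Isolates were identified by 16S rDNA sequencing.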

The subject of test [15] is Staphylococcus aureus. Kind of test: Bactericidal activity against MLS/methicillin-resistant Staphylococcus aureus PU 32 expressing inducible ermA gene pretreated followed by subculture in absence of compound measured after 24 hrs. Put shortly: as §2
The subject of test [16] is Staphylococcus aureus. Kind of test: Selectivity ratio of MBC to MIC for MLS/methicillin-resistant Staphylococcus aureus PU 32 expressing inducible ermA gene. In a few lines:
as §3

Test [17] concerns Staphylococcus aureus. Kind of test: Antibacterial activity against MLS-resistant Staphylococcus aureus PU 20 expressing constitutive ermC gene assessed as reduction in microbial growth by CLSI based two-fold broth dilution method.

For `CC[C@H]1OC(=O)[C@@](C)(F)C(=O)[C@H](C)[C@@H](O[C@@H]2O[C@H](C)C[C@H](N(C)C)[C@H]2O)[C@](C)(OC)C[C@@H](C)/C(=N\OCC#Cc2cncc(N)c2)[C@H](C)[C@H]2OC(=O)O[C@@]21C`, the MIC in the test with Staphylococcus aureus [1] is 0.5 µg/mL; with Streptococcus pneumoniae [2], 0.25 µg/mL; with Haemophilus influenzae [4] it was 16 µg/mL; in the test with Streptococcus pneumoniae [6] it was greater than 32 µg/mL; in the test on Streptococcus pneumoniae [7], 4 µg/mL; in the test with Streptococcus pyogenes [12], 0.062 µg/mL. For the same compound, in the test with Staphylococcus aureus [17], the MIC was greater than 256 µg/mL. Further, the MBC is 0.5 µg/mL (≈ 0.644 µM) with Streptococcus pneumoniae [3]; 4 µg/mL (≈ 5.15 µM) with Streptococcus pneumoniae [8]; 32 µg/mL (≈ 41.2 µM) in the test with Haemophilus influenzae [10]; greater than 0.5 µg/mL with Streptococcus pyogenes [13]; greater than 4 µg/mL in the test on Staphylococcus aureus [15]. Further, the Selectivity ratio with Streptococcus pneumoniae [5] is reported as 2; with Streptococcus pneumoniae [9], 1; with Haemophilus influenzae [11], 2; in the test with Streptococcus pyogenes [14], greater than 8; with Staphylococcus aureus [16], greater than 8.

With `CC[C@H]1OC(=O)[C@@](C)(F)C(=O)[C@H](C)[C@@H](O[C@@H]2O[C@H](C)C[C@H](N(C)C)[C@H]2O)[C@](C)(OC)C[C@@H](C)/C(=N\OCC#Cc2cncc(C(N)=O)c2)[C@H](C)[C@H]2OC(=O)O[C@@]21C`, the MIC is 1 µg/mL in the test with Staphylococcus aureus [1]; 0.25 µg/mL with Streptococcus pneumoniae [2]; 16 µg/mL in the test with Haemophilus influenzae [4]; greater than 32 µg/mL in the test with Streptococcus pneumoniae [6]; 2 µg/mL with Streptococcus pneumoniae [7]; 0.125 µg/mL in the test with Streptococcus pyogenes [12]. Moreover, the MIC in the test with Staphylococcus aureus [17] was greater than 256 µg/mL. For the same compound, the MBC was 1 µg/mL (≈ 1.24 µM) in the test on Streptococcus pneumoniae [3]; 2 µg/mL (≈ 2.48 µM) in the test on Streptococcus pneumoniae [8]; 32 µg/mL (≈ 39.8 µM) in the test on Haemophilus influenzae [10]; greater than 1 µg/mL in the test on Streptococcus pyogenes [13]; greater than 8 µg/mL with Staphylococcus aureus [15]. For the same compound, the Selectivity ratio is recorded as 4 in the test on Streptococcus pneumoniae [5]; 1 with Streptococcus pneumoniae [9]; 2 with Haemophilus influenzae [11]; greater than 8 with Streptococcus pyogenes [14]; greater than 8 in the test with Staphylococcus aureus [16].

As to `CC[C@H]1OC(=O)[C@@](C)(F)C(=O)[C@H](C)[C@@H](O[C@@H]2O[C@H](C)C[C@H](N(C)C)[C@H]2O)[C@](C)(OC)C[C@@H](C)/C(=N\OC/C=C/c2cncc(C(=O)O)c2)[C@H](C)[C@H]2OC(=O)O[C@@]21C`, the MIC in the test with Staphylococcus aureus [1] was 8 µg/mL; in the test on Streptococcus pneumoniae [2], 0.25 µg/mL; with Haemophilus influenzae [4] it was 32 µg/mL; in the test with Streptococcus pneumoniae [6], greater than 32 µg/mL; with Streptococcus pneumoniae [7], 8 µg/mL; in the test on Streptococcus pyogenes [12], 0.5 µg/mL. In addition, the MIC with Staphylococcus aureus [17] was greater than 256 µg/mL. The MBC is 0.5 µg/mL (≈ 0.619 µM) in the test with Streptococcus pneumoniae [3]; 16 µg/mL (≈ 19.8 µM) with Streptococcus pneumoniae [8]; 32 µg/mL (≈ 39.6 µM) with Haemophilus influenzae [10]; greater than 4 µg/mL in the test on Streptococcus pyogenes [13]; greater than 64 µg/mL in the test on Staphylococcus aureus [15]. Further, the Selectivity ratio with Streptococcus pneumoniae [5] is listed as 2; in the test with Streptococcus pneumoniae [9], 2; with Haemophilus influenzae [11] it was 1; in the test on Streptococcus pyogenes [14], greater than 8; in the test with Staphylococcus aureus [16], greater than 8.

In the case of `CC[C@H]1OC(=O)[C@@](C)(F)C(=O)[C@H](C)[C@@H](O[C@@H]2O[C@H](C)C[C@H](N(C)C)[C@H]2O)[C@](C)(OC)C[C@@H](C)/C(=N\OCC#Cc2cncc(NC(C)=O)c2)[C@H](C)[C@H]2OC(=O)O[C@@]21C`, the MIC in the test with Staphylococcus aureus [1] was 1 µg/mL; with Streptococcus pneumoniae [2], 0.062 µg/mL; with Haemophilus influenzae [4], 8 µg/mL; with Streptococcus pneumoniae [6], greater than 32 µg/mL; in the test with Streptococcus pneumoniae [7], 4 µg/mL; in the test on Streptococcus pyogenes [12] it was 0.125 µg/mL. Besides, in the test with Staphylococcus aureus [17], the MIC was greater than 256 µg/mL. Moreover, the MBC was 0.25 µg/mL (≈ 0.305 µM) with Streptococcus pneumoniae [3]; 4 µg/mL (≈ 4.88 µM) in the test with Streptococcus pneumoniae [8]; 16 µg/mL (≈ 19.5 µM) in the test with Haemophilus influenzae [10]; greater than 1 µg/mL in the test with Streptococcus pyogenes [13]; greater than 8 µg/mL with Staphylococcus aureus [15]. Besides, the Selectivity ratio in the test on Streptococcus pneumoniae [5] is on record as 4; with Streptococcus pneumoniae [9], 1; with Haemophilus influenzae [11], 2; in the test on Streptococcus pyogenes [14], greater than 8; in the test with Staphylococcus aureus [16], greater than 8.
